Data on five molecules can be found in paper PMC9810080 (Biochemistry, 2022).

Residues, ends and D or L forms follow the SMILES beside them.

Experiment [1] has as its target Ca^2+-bound CaM (full-length calmodulin) (Homo sapiens, UniProt P0DP23). The experiment is described as follows: ITC, peptide binding to full-length Ca2+-bound CaM. The following applies: for K2: association constant, site 2; for K2 / ΔH1 / ΔH2: ITC two-site model, 27 °C, pH 7.0, 1 mM CaCl2; for ΔH1: higher-affinity exothermic site; for ΔH2: lower-affinity endothermic site. In a few lines: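 Calorimetry at 27 °C used CNGB1 CaM-binding-domain peptides (DMSO-d6 stocks, quantified by UV–vis) and recombinant Ca2+-bound CaM, both exchanged into 20 mM Tris pH 7.0, 100 mM KCl, 1 mM CaCl2. Peptide at 50 μM in the cell was titrated with 0.5 mM CaM over 34 injections, and the isotherm was fitted to a two-site model. The apoCaM comparison used 20 mM Tris pH 8.0, 100 mM KCl, 2 mM EGTA with a one-site fit.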

In experiment [2] the target is Ca^2+-bound CaM N-lobe (residues 1–80) (Homo sapiens, UniProt P0DP23). The experiment is described as follows: ITC, peptide binding to isolated CaM N-lobe. The following applies: for ΔH1: ITC, isolated CaM N-lobe, 27 °C, pH 7.0, 1 mM CaCl2. In a few lines: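 The isolated recombinant Ca2+-bound CaM N-lobe and CNGB1 peptides (DMSO-d6 stocks, UV–vis quantified) were buffer-exchanged into 20 mM Tris pH 7.0, 100 mM KCl, 1 mM CaCl2. At 27 °C, 50 μM peptide in the cell was titrated with 0.5 mM N-lobe over 34 injections. The CaM1 isotherm was fitted to a one-site model and the CaM2 isotherm to a two-site model.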
(In ITC the heat of successive injections is recorded.)

The target of experiment [3] is Ca^2+-free CaM (apoCaM) (Homo sapiens, UniProt P0DP23). The experiment is described as follows: ITC, peptide binding to Ca2+-free CaM. The following applies: ITC one-site model; 27 °C; 20 mM Tris pH 8.0, 100 mM KCl, 2 mM EGTA. In a few lines:
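Recombinant calmodulin (Ca²⁺-free) titrated into a synthetic CNGB1 CaM-binding-domain peptide (residues 1120–1147; dissolved in DMSO-d₆, quantified by UV–vis). Both were exchanged into 20 mM Tris pH 8.0, 100 mM KCl, 2 mM EGTA. Peptide was 50 μM in the cell and CaM was 0.5 mM in the syringe, over 34 injections at 27 °C. The isotherm was fit to a one-site model for ΔH.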

The target in experiment [4] is Ca^2+-bound CaM C-lobe (residues 80–149) (Homo sapiens, UniProt P0DP23). The experiment is described as follows: ITC, peptide binding to isolated CaM C-lobe. The following applies: for ΔH1: ITC one-site model, isolated CaM C-lobe, 27 °C, pH 7.0, 1 mM CaCl2; for fold decrease in binding affinity to CaM C-lobe caused by mutation: versus CaM2^WT, ITC. In a few lines:
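Wild-type and point-mutant CNGB1 peptides (DMSO-d6 stocks, UV–vis quantified) and the recombinant Ca2+-bound CaM C-lobe fragment were exchanged into 20 mM Tris pH 7.0, 100 mM KCl, 1 mM CaCl2. At 27 °C, 50 μM peptide in the cell was titrated with 0.5 mM C-lobe over 34 injections. Isotherms were fitted to a one-site model.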

Consider `CC[C@H](C)[C@H](NC(=O)[C@H](CC(C)C)NC(=O)[C@H](CCCCN)NC(=O)[C@H](CCC(=O)O)NC(=O)[C@H](CCCCN)NC(=O)[C@@H](NC(=O)[C@H](CCCCN)NC(=O)[C@H](CCC(=O)O)NC(=O)[C@@H](NC(=O)[C@H](CCCNC(=N)N)NC(=O)[C@H](CCC(=O)O)NC(=O)[C@H](CCCCN)NC(=O)[C@H](Cc1ccccc1)NC(=O)[C@H](CC(C)C)NC(=O)[C@H](CCCCN)NC(=O)[C@@H](NC(=O)[C@H](CC(C)C)NC(=O)[C@H](CCC(=O)O)NC(=O)[C@H](CCC(N)=O)NC(=O)[C@H](CC(C)C)NC(=O)[C@H](CCCNC(=N)N)NC(=O)[C@H](CC(=O)O)NC(=O)[C@@H](N)CC(N)=O)C(C)C)[C@@H](C)O)C(C)C)C(=O)N[C@@H](CC(=O)O)C(=O)N1CCC[C@H]1C(=O)O` [CaM1] (H-NDRLQELVKLFKERTEKVKEKLIDP-OH; N-terminus and C-terminus assumed), for which, in experiment [1], the K2 is recorded as 4.2 ± 0.5 × 10^3 M^−1, the ΔH1 was -7.5 ± 0.2 kcal/mol and the ΔH2 entry is “+40 ± 4 kcal/mol”. The “fold higher affinity for Ca^2+-bound CaM compared to apoCaM” value in experiment [1] (comparison of NMR spectral changes and ITC) is given as “at least 100 fold”. In addition, the ΔH1 in experiment [2] was -2.5 ± 0.2 kcal/mol. Besides, in experiment [2] (from ITC with isolated lobes), the “fold higher affinity for CaM N-lobe compared to CaM C-lobe” value is on record as “at least fivefold”.

In the case of `CC[C@H](C)[C@H](NC(=O)[C@H](CC(C)C)NC(=O)[C@H](CCCCN)NC(=O)[C@H](CCC(=O)O)NC(=O)[C@H](CCCCN)NC(=O)[C@@H](NC(=O)[C@H](CCCCN)NC(=O)[C@H](CCC(=O)O)NC(=O)[C@@H](NC(=O)[C@H](CCCNC(=N)N)NC(=O)[C@H](CCC(=O)O)NC(=O)[C@H](CCCCN)NC(=O)[C@H](CCC(=O)O)NC(=O)[C@H](CC(C)C)NC(=O)[C@H](CCCCN)NC(=O)[C@@H](NC(=O)[C@H](CC(C)C)NC(=O)[C@H](CCC(=O)O)NC(=O)[C@H](CCC(N)=O)NC(=O)[C@H](CC(C)C)NC(=O)[C@H](CCCNC(=N)N)NC(=O)[C@H](CC(=O)O)NC(=O)[C@@H](N)CC(N)=O)C(C)C)[C@@H](C)O)C(C)C)C(=O)N[C@@H](CC(=O)O)C(=O)N1CCC[C@H]1C(=O)O` [CaM1^F575E] (H-NDRLQELVKLEKERTEKVKEKLIDP-OH; N-terminus and C-terminus assumed), the ΔH1 result in experiment [2] is reported as “+0.7 ± 0.5 kcal/mol”.

Turning to `CC(C)C[C@H](NC(=O)[C@H](C)NC(=O)[C@H](C)NC(=O)[C@H](CC(C)C)NC(=O)[C@H](CCC(=O)O)NC(=O)[C@H](CCCCN)NC(=O)[C@H](CC(C)C)NC(=O)[C@H](CCCNC(=N)N)NC(=O)[C@H](C)NC(=O)[C@H](CCCNC(=N)N)NC(=O)[C@H](CC(C)C)NC(=O)[C@H](Cc1c[nH]cn1)NC(=O)[C@H](C)NC(=O)[C@H](CC(C)C)NC(=O)[C@H](CCCCN)NC(=O)CNC(=O)CNC(=O)[C@H](CCCCN)NC(=O)[C@H](C)NC(=O)CNC(=O)[C@H](CCCCN)NC(=O)CNC(=O)CN)C(=O)N[C@@H](CCC(=O)O)C(=O)N[C@@H](C)C(=O)N[C@@H](C)C(=O)N[C@@H](C)C(=O)N[C@@H](CCCCN)C(=O)O` [CaM2] (H-GGKGAKGGKLAHLRARLKELAALEAAAK-OH; N-terminus and C-terminus assumed), the ΔH entry in experiment [3] is “+2.1 ± 0.4 kcal/mol”. In experiment [1], the K2 is recorded as 2.9 ± 0.5 × 10^6 M^−1, the ΔH1 was -4.5 ± 1.6 kcal/mol and the ΔH2 entry was “+16 ± 2 kcal/mol”. The “binding stoichiometry at saturation (peptide:CaM)” value in experiment [1] (biphasic ITC isotherm) was “two CaM2 molecules are bound to one molecule of CaM”. Also, the ΔH1 in experiment [4] was -2.0 ± 0.1 kcal/mol.

With `CC(C)C[C@H](NC(=O)[C@H](C)NC(=O)[C@H](C)NC(=O)[C@H](CC(C)C)NC(=O)[C@H](CCC(=O)O)NC(=O)[C@H](CCCCN)NC(=O)[C@H](CC(C)C)NC(=O)[C@H](CCCNC(=N)N)NC(=O)[C@H](C)NC(=O)[C@H](CCCNC(=N)N)NC(=O)[C@H](CCC(=O)O)NC(=O)[C@H](Cc1c[nH]cn1)NC(=O)[C@H](C)NC(=O)[C@H](CC(C)C)NC(=O)[C@H](CCCCN)NC(=O)CNC(=O)CNC(=O)[C@H](CCCCN)NC(=O)[C@H](C)NC(=O)CNC(=O)[C@H](CCCCN)NC(=O)CNC(=O)CN)C(=O)N[C@@H](CCC(=O)O)C(=O)N[C@@H](C)C(=O)N[C@@H](C)C(=O)N[C@@H](C)C(=O)N[C@@H](CCCCN)C(=O)O` [CaM2^L1132E] (H-GGKGAKGGKLAHERARLKELAALEAAAK-OH; N-terminus and C-terminus assumed), in experiment [4], the ΔH1 entry is recorded as “+3.1 ± 0.5 kcal/mol” and the “fold decrease in binding affinity to CaM C-lobe caused by mutation” value was “more than 500 fold”.

In the case of `CC(C)C[C@H](NC(=O)[C@H](C)NC(=O)[C@H](C)NC(=O)[C@H](CC(C)C)NC(=O)[C@H](CCC(=O)O)NC(=O)[C@H](CCCCN)NC(=O)[C@H](CCC(=O)O)NC(=O)[C@H](CCCNC(=N)N)NC(=O)[C@H](C)NC(=O)[C@H](CCCNC(=N)N)NC(=O)[C@H](CC(C)C)NC(=O)[C@H](Cc1c[nH]cn1)NC(=O)[C@H](C)NC(=O)[C@H](CC(C)C)NC(=O)[C@H](CCCCN)NC(=O)CNC(=O)CNC(=O)[C@H](CCCCN)NC(=O)[C@H](C)NC(=O)CNC(=O)[C@H](CCCCN)NC(=O)CNC(=O)CN)C(=O)N[C@@H](CCC(=O)O)C(=O)N[C@@H](C)C(=O)N[C@@H](C)C(=O)N[C@@H](C)C(=O)N[C@@H](CCCCN)C(=O)O` [CaM2^L1136E] (H-GGKGAKGGKLAHLRAREKELAALEAAAK-OH; N-terminus and C-terminus assumed), in experiment [4], the ΔH1 entry is recorded as “+2.6 ± 1.8 kcal/mol” and the “fold decrease in binding affinity to CaM C-lobe caused by mutation” value was “more than 500 fold”.
